{
  "source": "ChEMBL document CHEMBL1125658",
  "about": "“Synthesis and properties of some peptide analogues of actinomycin D” (1991)",
  "format_in_all_cases": "functional",
  "key": {"[1]": {"system": "Mus musculus", "experiment": "Compound was tested in vivo for its antitumor activity against B16 melanocarcinoma in mice by determining its median survival time at dose of 0.256 mg/Kg"}, "[2]": {"system": "Staphylococcus aureus", "experiment": "Compound was tested for its antibacterial activity against Staphylococcus aureus", "procedure,_shortened": "(§1)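 Overnight culture in trypticase soy broth at 37 °C, 0.1 mL subcultured into 50 mL fresh TSB and grown 8 h. Then 0.1 mL of the rapidly growing culture was diluted into a further 50 mL TSB. 0.1 mL of this dilution inoculated into 2 mL TSB per tube for MIC determination.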"}, "[3]": {"system": "Bacillus subtilis", "experiment": "Compound was tested for its antibacterial activity against Bacillus subtilis", "procedure,_shortened": "as §1"}},
  "note": "Starred links: 1 amine or outer side, 2 acyl side, 3 side chain; linkers in the order of their positions; H or OH if unused. Positions of bridges follow the written chain, without caps; N, C: chain ends. Non-standard residues stand in square brackets, D forms with d. Residues, ends and D or L forms follow the SMILES beside them. Chains are numbered I, II in the order given. Actinocin(1to9) = Cc1c2oc3c(C)ccc(C(=O)[*:2])c3nc-2c(C(=O)[*:1])c(N)c1=O; NMeV = CN[C@H](C(=O)O)C(C)C; Sar = CNCC(=O)O",
  "data": [
    {"smiles": "Cc1c2oc3c(C)ccc(C(=O)N[C@@H]4C(=O)N[C@H](C(C)C)C(=O)N5CCC[C@H]5C(=O)N(C)CC(=O)N(C)[C@@H](C(C)C)C(=O)O[C@@H]4C)c3nc-2c(C(=O)N[C@@H]2C(=O)N[C@H](C(C)C)C(=O)N3CCC[C@H]3C(=O)N(C)CC(=O)N(C)[C@@H](C(C)C)C(=O)O[C@@H]2C)c(N)c1=O", "note": "[DACTINOMYCIN] (I: T[dV]P[Sar][NMeV] / II: T[dV]P[Sar][NMeV]; ester I:1-I:C, II:1-II:C; linker I:N-II:N via Actinocin(1to9))", "values": [
      {"measurement": "T/C", "setting": "[1]", "result": 165},
      {"measurement": "MIC", "setting": "[2]", "result": 0.25, "unit": "µg/mL"},
      {"measurement": "MIC", "setting": "[3]", "result": 0.09, "unit": "µg/mL"}
    ]},
    {"smiles": "Cc1c2oc3c(C)ccc(C(=O)N[C@@H]4C(=O)N[C@H](C(C)C)C(=O)N5CCC[C@H]5C(=O)N(C)CC(=O)N(C)[C@@H](CC(C)C)C(=O)O[C@@H]4C)c3nc-2c(C(=O)N[C@@H]2C(=O)N[C@H](C(C)C)C(=O)N3CCC[C@H]3C(=O)N(C)CC(=O)N(C)[C@@H](CC(C)C)C(=O)O[C@@H]2C)c(N)c1=O", "values": [
      {"measurement": "MIC", "setting": "[2]", "result": 0.5, "unit": "µg/mL"},
      {"measurement": "MIC", "setting": "[3]", "result": 0.2, "unit": "µg/mL"}
    ]}
  ]
}
